Reference: ChEMBL document CHEMBL6092224, “The Discovery and Preclinical Profile of ALG-000184, a Prodrug of the Potent Hepatitis B Virus Capsid Assembly Modulator ALG-001075” (J Med Chem, 2024)
The source made the active and inactive calls. The calls are words filed in the database; no cut-off is given here.

Legend:
Hepatitis B virus [1] = assay: Antiviral activity against HBV infected in human HepG2.117 cells by qPCR analysis; assay type: functional, organism-based
How it was run: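 HepG2.117 cells (integrated genotype D HBV genome, Tet-off promoter; kept in 1 μg/mL doxycycline) were seeded at 20,000 cells/well and given serial compound dilutions (2% DMSO) for 3 days at 37 °C. Lysates were taken in 0.33% NP40. Intracellular HBV DNA was quantified by qPCR and EC50/EC90 derived. For serum shift, 40% human serum was present during incubation. Mean ± SEM, n=3 (serum) or 13.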

[2] = Clearance in mouse; assay type: ADME, organism-based; conditions: in vivo
Hepatitis B virus [3] = assay: Antiviral activity against AAV-Hepatitis B virus infected in C57BL/6 mouse assessed as reduction in baseline HBV DNA production at 50 mg/kg, po qd measured after 7 days; assay type: functional; conditions: time 7 day
[4] = Toxicity in C57BL/6 mouse infected with AAV-Hepatitis B virus assessed as change in ALT level at 50 mg/kg, po bid for 56 days followed by induction of compound washout period for 14 days; assay type: organism-based; conditions: in vivo, 1680 h, time 70 day
Mus musculus [5] = assay: Effect on HBeAg level in C57BL/6 mouse infected with AAV-Hepatitis B virus at 50 mg/kg, po bid for 56 days followed by induction of compound washout period for 14 days; assay type: functional, organism-based; conditions: time 70.0 day
[6] = Toxicity in C57BL/6 mouse infected with AAV-Hepatitis B virus assessed as change in body weight at 50 mg/kg, po bid for 56 days followed by induction of compound washout period for 14 days; assay type: organism-based; conditions: in vivo, 1680 h, time 70 day
Hepatitis B virus [7] = assay: Antiviral activity against AAV-Hepatitis B virus infected in C57BL/6 mouse assessed as reduction in baseline HBV DNA production at 50 mg/kg, po bid for 56 days followed by induction of compound washout period measured after 7 days; assay type: functional, organism-based; conditions: time 63.0 day
Mus musculus [8] = assay: Effect on HBsAg level in C57BL/6 mouse infected with AAV-Hepatitis B virus at 50 mg/kg, po bid for 56 days followed by induction of compound washout period for 14 days; assay type: functional, organism-based; conditions: time 70.0 day
[9] = Metabolic stability in human liver microsomes assessed as half life at 1 uM incubated upto 60 mins in presence of NADPH; assay type: ADME, Microsome
How it was run: (§1)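 Compound at 1 μM incubated at 37 °C with liver microsomes of each species for 0, 15, 30 and 60 min, with and without NADPH; half-life determined.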

hERG (KCNH2) = hERG (KCNH2) (Homo sapiens, UniProt Q12809); assay: Inhibition of hERG expressed in mammalian cells at 10 uM by automated patch-clamp technique relative to control; assay type: toxicity, cell-based; conditions: mammalian cells expressing hERG
How it was run: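 Currents of hERG, Nav1.5 or Cav1.2 channels expressed in mammalian cells recorded by automated patch clamp (QPatch 48) at room temperature.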

[10] = Metabolic stability in mouse liver microsomes assessed as half life at 1 uM incubated upto 60 mins in presence of NADPH; assay type: ADME, Microsome; how it was run: as §1

hERG (KCNH2), sequence (Q12809 whole entry): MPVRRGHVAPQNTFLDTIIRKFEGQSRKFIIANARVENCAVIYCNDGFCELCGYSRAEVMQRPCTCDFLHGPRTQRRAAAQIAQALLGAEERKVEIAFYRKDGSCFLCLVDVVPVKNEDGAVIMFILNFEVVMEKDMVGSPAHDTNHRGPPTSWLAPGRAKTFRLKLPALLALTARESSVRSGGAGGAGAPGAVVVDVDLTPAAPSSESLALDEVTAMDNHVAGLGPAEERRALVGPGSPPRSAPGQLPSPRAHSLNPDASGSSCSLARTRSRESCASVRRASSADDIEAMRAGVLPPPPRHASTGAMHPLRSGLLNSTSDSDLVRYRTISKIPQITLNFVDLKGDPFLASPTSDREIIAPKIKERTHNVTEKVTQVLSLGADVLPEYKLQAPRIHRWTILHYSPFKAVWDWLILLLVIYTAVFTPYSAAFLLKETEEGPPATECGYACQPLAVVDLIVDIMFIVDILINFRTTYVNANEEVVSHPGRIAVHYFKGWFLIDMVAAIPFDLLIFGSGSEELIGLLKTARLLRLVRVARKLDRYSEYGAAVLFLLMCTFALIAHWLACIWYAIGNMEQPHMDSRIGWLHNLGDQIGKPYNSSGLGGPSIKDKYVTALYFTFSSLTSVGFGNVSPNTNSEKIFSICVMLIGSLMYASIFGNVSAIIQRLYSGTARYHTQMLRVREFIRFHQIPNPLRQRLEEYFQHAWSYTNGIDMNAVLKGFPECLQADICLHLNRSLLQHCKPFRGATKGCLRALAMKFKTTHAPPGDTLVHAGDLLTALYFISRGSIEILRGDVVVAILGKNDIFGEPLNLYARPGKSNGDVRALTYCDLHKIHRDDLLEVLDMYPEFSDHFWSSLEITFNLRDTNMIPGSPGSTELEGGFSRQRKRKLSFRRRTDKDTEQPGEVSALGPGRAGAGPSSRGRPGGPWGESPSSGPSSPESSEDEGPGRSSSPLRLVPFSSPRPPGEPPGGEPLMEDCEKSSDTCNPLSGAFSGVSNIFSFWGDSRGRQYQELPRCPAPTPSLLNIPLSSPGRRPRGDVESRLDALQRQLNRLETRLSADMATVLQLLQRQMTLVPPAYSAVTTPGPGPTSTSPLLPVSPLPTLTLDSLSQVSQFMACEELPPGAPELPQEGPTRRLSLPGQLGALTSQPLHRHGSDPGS

Row | Compound | EC50 (Hepatitis B virus [1]) | also measured
1 | C#CC1(NC(=O)C(=O)c2c(C)c(C(=O)Nc3ccc(F)c(C#N)c3)n(C)c2C)CCC1 | 0.73 nM | 
2 | C#CC(C)(C)NC(=O)C(=O)c1c(C)c(C(=O)Nc2ccc(F)c(C#N)c2)n(C)c1C | 1.49 nM | 
3 | C#CCNC(=O)C(=O)c1c(C)c(C(=O)Nc2ccc(F)c(C#N)c2)n(C)c1C | 2.88 nM | clearance [2]: 13.2 mL/min/kg
4 | C[C@@H](NS(=O)(=O)c1cn(C)c(C(=O)Nc2ccnc(Cl)c2)c1F)C(F)(F)F |  | Activity (Hepatitis B virus [3]): -2.5 log10IU/ml; Activity [4]: Non-toxic; Activity (Mus musculus [5]): inactive; Activity [6]: Non-toxic; Activity (Hepatitis B virus [7]): inactive; Activity (Mus musculus [8]): inactive
5 | C#CC1(NC(=O)C(=O)c2c(C)c(C(=O)Nc3ccc(F)c(C#N)c3)n(C)c2C)CC1 | 0.45 nM | 
6 | C#CC1(NC(=O)C(=O)c2c(C)c(C(=O)Nc3ccc(F)c(C#N)c3)n(C)c2C)CCCC1 | 1.99 nM | 
7 | C#CCNC(=O)C(=O)c1c(C)c(C(=O)Nc2ccc(F)c(C)c2)n(C)c1C | 1.98 nM | clearance [2]: 54.3 mL/min/kg
8 | C#C[C@H](C)NC(=O)C(=O)c1c(C)c(C(=O)Nc2ccc(F)c(C#N)c2)n(C)c1C | 0.98 nM | 
9 | C#CC1(NC(=O)C(=O)c2c(C)c(C(=O)Nc3ccc(F)c(C#N)c3)n(C)c2C)CC(F)(F)C1 | 0.32 nM | 

More lines, in order of falling EC50 (Hepatitis B virus [1]), values ahead:

Row | EC50 (Hepatitis B virus [1]) | Compound | also measured
10 | 3.51 nM | C#CC1(NC(=O)C(=O)c2c(C)c(C(=O)Nc3ccc(F)c(C#N)c3)n(C)c2C)CCS(=O)(=O)CC1 | 
11 | 2.65 nM | C#CCNC(=O)C(=O)c1c(C)c(C(=O)Nc2ccc(F)c(C(F)(F)F)c2)n(C)c1C | 
12 | 2.6 nM | C#CCNC(=O)C(=O)c1c(C)c(C(=O)Nc2ccc(F)c(F)c2)n(C)c1C | clearance [2]: 78.2 mL/min/kg; half-life at 1 µM [9]: > 60 min; inhibition at 10 µM (hERG (KCNH2)): 31.2%; half-life at 1 µM [10]: 40.4 min
13 | 2.11 nM | C#CC1(NC(=O)C(=O)c2c(C)c(C(=O)Nc3ccc(F)c(C#N)c3)n(C)c2C)CCOCC1 | 
14 | 1.32 nM | C#C[C@@H](C)NC(=O)C(=O)c1c(C)c(C(=O)Nc2ccc(F)c(C#N)c2)n(C)c1C | 
